# Env fusion inh: inhibitors of HIV-1 Env-driven cell-cell fusion, primary screen, HeLa-JRFL effector, CEM21 target cells, luciferase; 360,000 compounds, 1.1% hits; inhibition, % at 12.3 µM; AID 651610, 2012;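 active = mean replicate inhibition score of at least 50 and every replicate individually at or above 50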;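 also: 0% = plate neutral controls and 100% = maraviroc near 300 nM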
# V-ATPase pHluor: regulators of yeast V-ATPase proton pumping, primary screen, pHLuorin cytosolic pH fluorescence. S. cerevisiae. response, % at 10 µM. 350,000 compounds, 0.37% hits. AID 504577, 2011; in the data active = response mostly above about 7.3%, no sharp cut-off; inactive = mostly below about 5.4%; also: actives read high
# NR2E3 ag-1: inhibitors of NR2E3-RetCOR corepressor binding, primary screen, NR2E3 agonist project, biochemical, TR-FRET, GST-NR2E3, biotin-RetCOR; 1536-well; inhibition of corepressor binding, % at 4.78 µM; 320,000 compounds, 0.12% hits; AID 2300, 2010;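 active = percent inhibition above the cutoff of mean plus 3 SD of all tested compounds, set per screening campaign, cut at about 20% in these data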;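 also: 0% = DMSO wells and 100% = biotin wells as full block of FRET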
# Target sequence (Q9Y5X4 whole entry, looked up): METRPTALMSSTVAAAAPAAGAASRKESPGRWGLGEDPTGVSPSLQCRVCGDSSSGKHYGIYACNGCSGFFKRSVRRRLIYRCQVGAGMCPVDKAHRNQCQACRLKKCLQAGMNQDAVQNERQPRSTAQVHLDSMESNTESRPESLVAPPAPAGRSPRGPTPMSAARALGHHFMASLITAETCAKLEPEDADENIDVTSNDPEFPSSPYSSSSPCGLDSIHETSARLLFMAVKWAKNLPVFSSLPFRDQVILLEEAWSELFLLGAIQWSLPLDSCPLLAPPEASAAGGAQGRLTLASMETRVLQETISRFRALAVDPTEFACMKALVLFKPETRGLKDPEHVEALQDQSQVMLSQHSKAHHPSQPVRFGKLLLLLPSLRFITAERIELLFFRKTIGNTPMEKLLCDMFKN
#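 Format: 1536-well format; test system: GST-NR2E3 and biotin-RetCOR proteins; read-out basis: percent inhibition of TR-FRET ratio; timing: 5 h incubation at 4 °C; detection: time-resolved FRET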
# GalR3 antag: GalR3 antagonists in HEK293 cells, primary screen, cell-based, fluorescence readout | 360,000 compounds, 0.44% hits | Galanin receptor type 3 (Homo sapiens), O60755 | inhibition, % at 3 µM | HEK293 GalR3-CNG cAMP membrane potential fluorescence; galR3 body fused to GalR1 C-terminus | AID 651719, 2012;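 active = inhibition above the screen-wide average plus 3 SD, cut at about 13% in these data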;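 also: forskolin and galanin both at EC90 stimulate the cells; cAMP rise reported by CNG channel membrane potential dye signal; 0% = forskolin plus galanin with DMSO and 100% = forskolin alone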
# Target sequence (O60755 1-299 limits assumed): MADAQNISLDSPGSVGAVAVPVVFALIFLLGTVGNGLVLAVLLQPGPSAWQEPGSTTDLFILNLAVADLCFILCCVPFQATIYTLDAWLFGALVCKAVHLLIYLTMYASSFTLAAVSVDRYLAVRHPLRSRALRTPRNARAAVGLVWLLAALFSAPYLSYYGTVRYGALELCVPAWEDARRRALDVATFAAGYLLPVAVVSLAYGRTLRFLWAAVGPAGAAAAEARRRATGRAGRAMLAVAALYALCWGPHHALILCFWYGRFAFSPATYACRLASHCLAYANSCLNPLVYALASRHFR
# NR2E3 ag-2: NR2E3 agonists in two-hybrid cells, primary screen, cell-based, luminescence, CHO-S, Gal4-NCOR/VP16-NR2E3; inhibition of corepressor binding, % at 3.98 µM; Photoreceptor-specific nuclear receptor (Homo sapiens), Q9Y5X4; luciferase; 360,000 compounds, 0.35% hits;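 active = inhibition above the mean of all tested compounds plus 3 SD, cut at about 70% in these data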;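 also: 0% = DMSO with NR2E3 transfected cells and 100% = cells lacking NR2E3 construct; higher means lower luciferase signal from less NR2E3 corepressor binding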
# FXN GAA850 act: FXN promoter activators, primary screen, cell-based, luciferase luminescence, HEK293 lucGAA850. 360,000 compounds, 0.56% hits. activation, % at 6 µM. HEK293 lucGAA850 FXN promoter luciferase reporter, 24 h; percent of 10 µM SAHA response;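 active = activation above the average of all compounds screened plus 3 SD, cutoff fixed separately per campaign, cut at about 7.5% in these data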;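 also: 0% = DMSO wells and 100% = 10 µM SAHA wells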
# NR2E3 agonist cf: NR2E3 agonists, confirmation, biochemical, TR-FRET; shares compounds with NR2E3 ag-1; activation (reported as inhibition), % at 3.98 µM; AID 2379, 2010; 360 compounds, 39% hits; cell-free NR2E3 corepressor release, 5 h; in the data active = activation above about 20%
# PPARg-NCOR2 ctr: agonists of PPARg-NCOR2 corepressor interaction, counter-screen for NR2E3 agonist project, biochemical, TR-FRET; shares compounds with NR2E3 ag-1; TR-FRET PPARg-NCOR2 coregulator interaction; inhibition, % at 3.98 µM; 360 compounds, 45% hits; in the data active = inhibition above about 20%;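 also: 0% = DMSO vehicle and 100% = wells without protein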
# Active calls of the source: *; . = not tested or not shown; [ ] = dose if it differs, or a comment. Rows were chosen to be rich in hits. Some 2.2% of all compounds tested hit in one or more screens of this group.
SMILES,Env fusion inh,V-ATPase pHluor,NR2E3 ag-1,GalR3 antag,NR2E3 ag-2,FXN GAA850 act,others
Cc1ccc(N2C(=O)NC(=O)C(CCc3ccccn3)(Cc3ccc(F)cc3)C2=O)cc1 (centres undefined),57.7*,-1.7,-3.7,1.0,-4.8,1.6,
COc1ccc(-c2nc3ccccc3c(=O)n2-c2ccc(OC)cc2)cc1,-69.2,-0.3,0.7,-2.5,-12.0,-1.1,
Cc1ccccc1-[n+]1c(-c2ccccc2)cc(-c2ccccc2)cc1-c1ccccc1,67.8*,-0.8,0.3,-8.8,9.7,-7.8,
Cc1cccc(NC2=NCCCS2)c1,1.7,5.0,-2.5,-5.8,-16.4,1.6,
CCn1nc(-c2ccccc2)nc2c(=O)n(C)c(=O)nc1-2,.,15.0,41.3*,.,88.5*,-5.7,
O=C(Nc1ccncc1)c1cccn(Cc2ccccc2)c1=O,56.0*,-1.4,-0.8,9.9,4.0,-4.8,
COC(=O)C1=C(c2ccc(OC(F)(F)F)cc2)C[C@@H]2CC[C@H]1N2C(=O)N1CCCCC1,75.1*,3.1,-1.2,-5.3,14.5,-4.9,
Cc1nn(Cc2ccccc2)c(Cl)c1C(=O)Nc1ccc(OC(F)(F)F)cc1,18.3,1.5,-0.4,-2.5,5.0,-1.7,
O=C(NCCN1CCC2(CC1)C(=O)NCN2c1ccccc1)c1ccc(Cl)cc1,10.5,.,.,-8.0,.,.,
CCOC(=O)c1c(NS(=O)(=O)c2ccccc2)n(CCCOC)c2nc3ccccc3nc12,.,-0.8,38.4*,-5.2,2.8,-0.5,NR2E3 agonist cf=1.3;PPARg-NCOR2 ctr=-8.9
COC(=O)C(O)(c1ccc(N(C)C(=O)c2cccs2)cc1)C(F)(F)F (centres undefined),10.9,0.4,2.9,-4.7,-13.3,-1.4,
C[C@H]1C/C=C/[C@H]2[C@H](O)[C@H](C)[C@@](C)(O)[C@H]3[C@H](Cc4ccccc4)NC(=O)[C@]32[C@H](O)/C=C/[C@](C)(O)C1,.,.,0.6,.,6.7,-1.8,
COc1ccc(CC2=NCCc3cc(OC)c(OC)cc32)cc1OC,0.6,.,.,-4.6,2.4,-2.5,
C[C@@H]1O[C@@H](O[C@H]2C[C@@H](O)[C@]3(CO)[C@@H]4C(CC[C@]3(O)C2)[C@@]2(O)CC[C@H](C3COC(=O)C3)[C@@]2(C)C[C@H]4O)[C@H](O)[C@H](O)[C@H]1O (some centres undefined),5.1,-0.7,4.4,15.9*,-0.1,-12.0,
O=C1C(=O)c2ccccc2-c2ccccc21,90.6*,-2.2,36.6*,2.6,67.6,-15.2,NR2E3 agonist cf=39.4*;PPARg-NCOR2 ctr=83.5*
CCOC(=O)[C@@H]1[C@@H]2NC(=S)N(C)[C@@]1(C)Oc1ccccc12,-22.0[16.7 µM],.,.,.,.,.,
CSCCC(c1nnnn1Cc1ccccc1)N1CCC(n2c(=O)[nH]c3ccccc32)CC1 (centres undefined),45.7,.,.,-6.1,37.6,.,
Cc1nnc(SCc2nc3ccccc3c(=O)n2-c2ccccc2Cl)n1N,119.1*,2.5,0.3,-2.8,6.0,1.0,
C=CCN1C(=O)/C(=C/c2ccc(Br)s2)C(=O)NC1=S,7.4,5.0,0.6,-9.2,-1.9,1.8,
O=C1NC(=O)C2(Cc3ccccc3N3CCCC32)C(=O)N1 (centres undefined),61.3*,0.6,0.0,1.6,-47.0,1.9,
CN1C(=O)/C(=C/c2ccc(Cl)s2)C(=O)NC1=S,1.0,25.1*,0.7,-8.7,-36.0,-1.0,
COc1ccc(Cc2nccc3cc(OC)c(OC)cc23)cc1OC,57.0*,-3.6,7.0,.,63.0,3.4,
CC(C)NS(=O)(=O)c1ccc(OCC(=O)N2CCN(Cc3ccc4c(c3)OCO4)CC2)c(Cl)c1,74.2*,-1.1,-1.8,-8.7,17.4,-2.5,
CC(Cc1ccccc1)/[N+]([O-])=C\c1ccc(C(F)(F)F)cc1 (centres undefined),-33.5,0.1,0.9,-2.9,-67.3,3.1,
O=c1[nH]c2ccccc2n1C1CCN(C(CCc2ccccc2)c2nnnn2Cc2ccccc2)CC1 (centres undefined),66.3*,.,.,-8.4,46.2,.,
SMILES,Env fusion inh,V-ATPase pHluor,NR2E3 ag-1,GalR3 antag,NR2E3 ag-2,FXN GAA850 act,others
CCN(CC)c1ccc(CNCCc2ccccc2F)cc1,22.6,1.8,-2.1,-6.6,-7.4,3.2,
COCCNC(=O)c1c(NC(=O)c2ccc(Br)o2)n(Cc2ccccc2)c2nc3ccccc3nc12,27.3,-5.5,22.7*,1.6,-5.5,0.7,NR2E3 agonist cf=-2.0;PPARg-NCOR2 ctr=4.5
COC(=O)[C@@H]1[C@@H](CO)[C@@H]2Cn3c(cccc3=O)[C@H]1N2Cc1nccs1,-7.2[16.7 µM],.,.,.,.,.,
C=C1[C@@H](C)[C@H]2[C@H](Cc3ccccc3)NC(=O)[C@]23OC(=O)/C=C/[C@H](O)CCC[C@@H](C)C/C=C/[C@H]3[C@@H]1O,68.9*,-1.0,-2.7,0.4,-15.1,-9.6,
Cc1cccc(C)c1-n1nnnc1C(c1cccc2ccccc12)N1CCC(n2c(=O)[nH]c3ccccc32)CC1 (centres undefined),74.3*,.,.,-5.3,-5.5,.,
Nc1ccc(CC(N)c2csc(Nc3ncccn3)n2)cc1 (centres undefined),-17.8,.,.,-3.5,-33.3,1.9,
Fc1ccccc1CN1Cc2ccccc2-n2nncc2C1,13.5,5.4,.,3.4,-45.2,-0.1,
CS(=O)(=O)c1ccc(C(=O)N2CCC(C(=O)O)(c3ccccc3)CC2)cc1,-16.5,2.5,1.3,-5.3,-6.0,1.1,

# Bioassay records: PubChem, several laboratories
